According to ChEMBL document CHEMBL1158739, “Chemical constituents of the fruits of Morinda citrifolia (Noni) and their antioxidant activity” (J Nat Prod, 2005):

Columns and labels:
[1] = system: Radical scavenging activity; test: Antioxidant activity assessed as DPPH radical scavenging activity after 30 mins; type: functional
Procedure, shortened: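 Samples in DMSO were plated in triplicate with 200 µM DPPH in EtOH, 37 °C, 30 min, dark, and absorbance read at 515 nm. Percent scavenging was taken against the DMSO control, with gallic acid as positive control. Screening was at 200 µg/mL final, and actives were retested at 2.5–20 µg/mL. IC50 came from linear regression extrapolation.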

[2] = Antioxidant activity assessed as authentic peroxynitrite free radical scavenging activity after 5 mins
[3] = Antioxidant activity assessed as 3-morpholinosydnonimine-derived peroxynitrite free radical scavenging activity after 5 mins
[4] = Antioxidant activity assessed as authentic peroxynitrite free radical scavenging activity […]; type: functional
Procedure, shortened: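 Authentic peroxynitrite (10 µM, in 0.3 N NaOH) oxidizing dihydrorhodamine 123, working solution 5 µM. Buffer was nitrogen-purged 50 mM Na2HPO4, 50 mM NaH2PO4, 90 mM NaCl and 5 mM KCl with 5 mM DTPA. Room temperature, fluorescence at ex 485/em 530 nm; background and final intensities read 5 min after treatment.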

[5] = Antioxidant activity assessed as 3-morpholinosydnonimine-derived peroxynitrite free radical scavenging activity […]; type: functional
Procedure, shortened: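 Peroxynitrite was generated from SIN-1 (10 µM) and measured as oxidation of dihydrorhodamine 123, working solution 5 µM. Buffer was nitrogen-purged 50 mM Na2HPO4, 50 mM NaH2PO4, 90 mM NaCl and 5 mM KCl with 5 mM DTPA. Run at room temperature, fluorescence read at ex 485/em 530 nm; background and final intensities taken 5 min after treatment.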

Row | SMILES | IC50 [1] [µM] | IC50 [2] [µM] | IC50 [3] [µM] | IC50 [4] [µM] | IC50 [5] [µM]
1 | C[C@@H]1O[C@@H](OC[C@H]2O[C@@H](Oc3c(-c4ccc(O)cc4)oc4cc(O)cc(O)c4c3=O)[C@H](O)[C@@H](O)[C@@H]2O)[C@H](O)[C@H](O)[C@H]1O [NICOTIFLOROSIDE] | > 30 | > 30 | > 30 |  | 
2 | CO[C@@]1(CO)O[C@H](CO)[C@@H](O)[C@@H]1O | > 30 | > 30 | > 30 |  | 
3 | O=C1O[C@H]2C=C(CO)[C@@H](CO)[C@H]2[C@@H]1CO [BORRERIAGENIN] | > 30 | > 30 | > 30 |  | 
4 | CC(=O)OCC1=C[C@@H]2OC(=O)C3=CO[C@@H](O[C@@H]4O[C@H](CO)[C@@H](O)[C@H](O)[C@H]4O)[C@H]1[C@@H]32 [ASPERULOSIDE] | > 30 | > 30 | > 30 |  | 
5 | OC[C@@H](O)[C@@H](O)[C@H](O)[C@H](O)CO [MANNITOL] | > 30 | > 30 | > 30 |  | 
6 | COC(=O)C1=CO[C@@H](O[C@@H]2O[C@H](CO)[C@@H](O)[C@H](O)[C@H]2O)[C@@H]2[C@@H](CO)C[C@H](O)[C@H]12 | > 30 |  |  | > 30 | > 30
7 | COC(=O)C1=CO[C@@H](O[C@@H]2O[C@H](CO)[C@@H](O)[C@H](O)[C@H]2O)[C@H]2[C@@H]1[C@@H]1O[C@@H]1[C@@]2(O)CO | > 30 | > 30 | > 30 |  | 
8 | COC(=O)C1=CO[C@@H](O[C@@H]2O[C@H](CO)[C@@H](O)[C@H](O)[C@H]2O)C2C1[C@@H]1O[C@@H]1[C@]21O[C@H]1O (single isomer, unassigned; epimer a) [CITRIFOLININ B EPIMER A] | > 30 | > 30 | > 30 |  | 
9 | Nc1ccn([C@@H]2O[C@H](CO)[C@@H](O)[C@H]2O)c(=O)n1 [CYTIDINE] | > 30 | > 30 | > 30 |  | 
10 | COC(=O)C1=CO[C@@H](O[C@@H]2O[C@H](CO)[C@@H](O)[C@H](O)[C@H]2O)C2C1[C@@H]1O[C@@H]1[C@]21O[C@@H]1O (stereo not given in full) [CITRIFOLININ B EPIMER B] | > 30 | > 30 | > 30 |  | 
11 | COC(=O)C1=CO[C@@H](O[C@@H]2O[C@H](CO)[C@@H](O)[C@H](O)[C@H]2O)[C@H]2[C@@H]1C=C[C@@]21C=C(C(=O)c2ccc(O)c(OC)c2)C(=O)O1 [DEHYDROMETHOXYGAERTNEROSIDE] | > 30 | > 30 | > 30 |  | 
12 | O=C/C=C/c1ccc2c(c1)O[C@@H](CO)[C@H](c1ccc(O)c(O)c1)O2 [AMERICANIN A] | 16.9 |  |  |  | 
13 | CC[C@H](CC[C@@H](C)[C@H]1CC[C@H]2[C@@H]3CC=C4C[C@@H](O[C@@H]5O[C@H](CO)[C@@H](O)[C@H](O)[C@H]5O)CC[C@]4(C)[C@H]3CC[C@]12C)C(C)C [SITOGLUSIDE] | > 30 | > 30 | > 30 |  | 
14 | O=C1O[C@H]2C=C(CO)[C@H]3[C@H](O[C@@H]4O[C@H](CO)[C@@H](O)[C@H](O)[C@H]4O)OC=C1[C@H]32 [DEACETYLASPERULOSIDE] | > 30 | > 30 | > 30 |  | 
15 | CO[C@]1(CO)O[C@H](CO)[C@@H](O)[C@@H]1O | > 30 | > 30 | > 30 |  | 
16 | OC[C@H]1OC(O)[C@H](O)[C@@H](O)[C@@H]1O (stereo not given in full) [DEXTROSE] | > 30 | > 30 | > 30 |  | 
17 | O=C(O)c1cc(O)c(O)c(O)c1 [GALLIC ACID] | 2.7 |  |  |  | 
18 | CC(=O)OCC1=C[C@H](O)[C@@H]2C(C(=O)O)=CO[C@@H](O[C@H]3O[C@@H](CO)[C@H](O)[C@@H](O)[C@@H]3O)[C@H]12 [ASPERULOSIDIC ACID] | > 30 | > 30 | > 30 |  | 
